proKLK7 act: proKLK7 zymogen activators, primary screen, biochemical, fluorescence intensity. Kallikrein-7 (Homo sapiens), P49862. AID 652039, 2013. 370,000 compounds, 0.9% hits. activation, % at 7 µM. purified proKLK7, EDANS-DABCYL substrate fluorescence; 100% is mature enzyme control, 0% vehicle;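 active = activation above the mean of all tested compounds plus 3 SD, computed per campaign excluding outliers beyond control limits, cut at about 13% in these data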
AI-2 QS modul: Vibrio harveyi AI-2 quorum sensing modulators, primary screen, JMH597 strain, luminescence/OD600 ratio. AID 2094, 2009. 300,000 compounds, 0.4% hits. activity change, % at 7.5 µM. Vibrio harveyi JMH597 AI-2 luminescence/OD600 ratio, 9 h; active compounds read low; strain lacks LuxN and CqsS sensors; 0 = neutral-control median; in the data active = activity change below about -75%, passing the limit was not always enough; inconclusive = no clear call, values can overlap the other calls;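 note: luminescence divided by OD600 gain over 9 h not by final OD600 alone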
Runt-CBFb FRET: inhibitors of RUNX1 Runt–CBFb binding, primary screen, biochemical, FRET, Cerulean-Runt, Venus-CBFb, uHTS; Runt-related transcription factor 1 (Homo sapiens) + Core-binding factor subunit beta …; Cerulean-Runt/Venus-CBFb FRET ratio 530/480, 1 h; inhibition, % at 20 µM; 220,000 compounds, 0.46% hits; AID 1496, 2009;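 active = inhibition over about 50% at 20 µM in the single-dose screen, limit read from the data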;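 note: 0% = DMSO wells and 100% = excess unlabeled CBFb competitor control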
Target sequence (Q01196 whole entry, looked up): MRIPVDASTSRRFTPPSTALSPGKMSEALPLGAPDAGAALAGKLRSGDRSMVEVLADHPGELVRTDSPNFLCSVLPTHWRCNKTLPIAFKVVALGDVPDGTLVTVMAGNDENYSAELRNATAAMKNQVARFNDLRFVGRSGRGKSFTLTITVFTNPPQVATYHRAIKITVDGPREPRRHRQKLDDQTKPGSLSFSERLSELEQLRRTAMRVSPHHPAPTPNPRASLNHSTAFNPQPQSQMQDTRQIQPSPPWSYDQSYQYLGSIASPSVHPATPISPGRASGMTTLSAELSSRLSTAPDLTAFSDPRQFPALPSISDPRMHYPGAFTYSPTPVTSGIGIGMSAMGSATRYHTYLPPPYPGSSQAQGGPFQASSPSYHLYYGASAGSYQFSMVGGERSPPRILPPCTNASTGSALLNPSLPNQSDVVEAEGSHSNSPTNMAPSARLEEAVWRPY
Target sequence (Q13951 whole entry, looked up): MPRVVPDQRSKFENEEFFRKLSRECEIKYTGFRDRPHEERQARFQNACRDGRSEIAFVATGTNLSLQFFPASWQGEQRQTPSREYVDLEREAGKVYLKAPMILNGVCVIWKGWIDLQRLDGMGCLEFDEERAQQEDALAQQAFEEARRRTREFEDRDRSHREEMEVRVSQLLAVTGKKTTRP
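System: Cerulean-labeled Runt domain protein | Quantity: 100 nM of each labeled protein | Schedule: 1 h compound exposure, room temperature | Detection: Fluorescence energy transfer, 422 nm excitation, 530/480 nm emission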
Wee1 stabilizer: Wee1 degradation inhibitors, primary screen, cell-based, HeLa, Wee1K328M-luciferase, luminescence; AID 1321, 2008; reporter increase, % at 5 µM; 220,000 compounds, 1.2% hits; HeLa Luc-Wee1K328M stability; 100% = proteasome inhibitor MG132 effect;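 active = activation above the mean of all tested compounds plus 3 SD, set per screening run, cut at about 8.8% in these data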;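 note: cells exposed to compound for 20 h before luminescence read; 0% = DMSO alone and 100% = MG132 at 30 µM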
Runt-SMMHC FRET: inhibitors of RUNX1 Runt–CBFb-SMMHC binding, primary screen, biochemical, FRET, Cerulean-Runt, Venus-CBFb-SMMHC, uHTS. 220,000 compounds, 0.74% hits. Cerulean-Runt/Venus-CBFb-SMMHC FRET ratio 530/480, 1 h. Runt-related transcription factor 1 (Homo sapiens) + Core-binding factor subunit beta …. inhibition, % at 20 µM;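 active = mean inhibition across duplicate retests at 20 µM reaching about 50%, limit read from the data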;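 note: 0% = DMSO wells and 100% = wells with excess untagged CBFb-SMMHC; inhibitors lower the FRET ratio by blocking Runt binding to CBFb-SMMHC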
RanGTP-Imp inh: inhibitors of RanGTP-importin-beta interaction, primary screen, biochemical, FRET, CFP-Ran, YFP-importin-beta, homogeneous. 300,000 compounds, 1.1% hits. Ran GTPase (GTP-bound) - importin-beta complex. cell-free CFP-Ran/YFP-importin-beta FRET ratio. inhibition, % (no concentration beside the values);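 active = more than half of the replicate wells show a fall in the fluorescence ratio signal beyond about 16%, limit read from the data, passing the limit was not always enough; inconclusive = exactly half of the replicate wells pass the set limit; inactive = fewer than half of replicates pass the limit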;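 note: 0% = DMSO wells and 100% = Ran loaded with GDP instead of GTP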
* marks the source's active call; other numbers are inactive results. This is a sample that favours compounds with a hit; in the whole collection about 2.9% have one here.

What do the screens show for `O=C(CN1C(=O)NC2(CCCCCCC2)C1=O)Nc1cccc(Br)c1`?
proKLK7 act: 0

Results for CC1CC(C)CN(CCCNC(=O)C2CCCN(S(=O)(=O)N3CC(C)CC(C)C3)C2)C1 (configuration not stated) ?
proKLK7 act: 0; AI-2 QS modul: 16; RanGTP-Imp inh: 1

How did O=C(COC(=O)c1ccc(=O)[nH]c1)Nc1cccc(S(=O)(=O)N2CCOCC2)c1 do in these assays?
proKLK7 act: 0; AI-2 QS modul: 10; Runt-CBFb FRET: 2; Wee1 stabilizer: 2; Runt-SMMHC FRET: -2; RanGTP-Imp inh: 2

How did C=CCNC(=S)Nc1ccc(C)cc1[N+](=O)[O-] do in these assays?
proKLK7 act: 0; AI-2 QS modul: 20; Runt-CBFb FRET: 4; Wee1 stabilizer: 9.1*; Runt-SMMHC FRET: -3; RanGTP-Imp inh: 0

Results for Cc1ccccc1NC(=O)c1cn2c(nc3ccccc32)c(C#N)c1C ?
proKLK7 act: 0; AI-2 QS modul: 10; Runt-CBFb FRET: -56; Wee1 stabilizer: -2; Runt-SMMHC FRET: 81*; RanGTP-Imp inh: 10

Results for O=C(O)c1ccc(NCc2ccncc2)cc1 ?
proKLK7 act: 0; AI-2 QS modul: 25; Runt-CBFb FRET: 0; Wee1 stabilizer: 5; Runt-SMMHC FRET: -5; RanGTP-Imp inh: 5

Results for Cn1c2ccccc2c2ccc3c(c21)C(=O)C=CC3=O ?
proKLK7 act: 1

What do the screens show for `CC(NC(=O)c1ccccc1)c1nnc(SCc2nc3ccccc3c(=O)[nH]2)n1C` (configuration not stated)?
proKLK7 act: -1; AI-2 QS modul: 16; Runt-CBFb FRET: -2; Wee1 stabilizer: 8.8*; Runt-SMMHC FRET: -2; RanGTP-Imp inh: -3

Results for Cc1ccc(-c2cc(C(=O)NN=Cc3c(O)ccc4ccccc34)[nH]n2)cc1C ?
proKLK7 act: -69

How did CN1CCc2c(sc(NC(=O)c3ccc(S(=O)(=O)N4CCc5ccccc54)cc3)c2C(N)=O)C1 do in these assays?
proKLK7 act: -58; AI-2 QS modul: 11; Runt-CBFb FRET: 7; Wee1 stabilizer: 3; Runt-SMMHC FRET: 14; RanGTP-Imp inh: 3

Results for CCOCCCn1c(=NC(=O)c2cccs2)c(C#N)cc2c(=O)n3cccc(C)c3nc21 ?
proKLK7 act: 6; AI-2 QS modul: 13; Runt-CBFb FRET: 76*; Wee1 stabilizer: -1; Runt-SMMHC FRET: 81*; RanGTP-Imp inh: 121*

Results for CCOc1ccc(NC(=O)CN(C)C(=O)C2CCN(C(=O)Nc3ccccc3)CC2)cc1OCC ?
proKLK7 act: 0

What do the screens show for `Cc1noc(C)c1NC(=O)N(C)C[C@H]1OCc2cn(nn2)CCCC(=O)N([C@H](C)CO)C[C@@H]1C`?
proKLK7 act: 0

Results for CC(=O)Nc1cccc(N=NN2CCOCC2)c1 ?
proKLK7 act: 0; AI-2 QS modul: 28; Runt-CBFb FRET: 0; Wee1 stabilizer: -4; Runt-SMMHC FRET: 0; RanGTP-Imp inh: 2

Results for CCc1ccccc1N(C)S(=O)(=O)c1ccc2[nH]cc(C(=O)O)c(=O)c2c1 ?
proKLK7 act: -3; AI-2 QS modul: 9; Runt-CBFb FRET: -5; Wee1 stabilizer: 9.5*; Runt-SMMHC FRET: -2; RanGTP-Imp inh: 2

Results for Cc1ccc(S(=O)(=O)N[C@H](C(=O)Oc2ccc3c(C(F)(F)F)cc(=O)oc3c2)c2ccccc2)cc1 ?
AI-2 QS modul: 13; Runt-CBFb FRET: 11; Wee1 stabilizer: 1; Runt-SMMHC FRET: 78*; RanGTP-Imp inh: 33*

Results for CC12CCC(C(=O)N/N=C/c3ccc(O)cc3)(OC1=O)C2(C)C (configuration not stated) ?
proKLK7 act: -2; AI-2 QS modul: 16; Runt-CBFb FRET: 4; Wee1 stabilizer: -1; Runt-SMMHC FRET: -1; RanGTP-Imp inh: -2

Results for Cc1cc(C)c2c3c(sc2n1)C1(CCSCC1)C(C#N)=C(N)O3 ?
proKLK7 act: 1; AI-2 QS modul: 6; Runt-CBFb FRET: 1; Wee1 stabilizer: -2; Runt-SMMHC FRET: -8; RanGTP-Imp inh: 7

Results for Cc1ccc(C2=NS(=O)(=O)N(C)C(C(=O)NCc3ccc4c(c3)OCO4)=C2)cc1 ?
proKLK7 act: 0; AI-2 QS modul: 33; RanGTP-Imp inh: inconclusive

How did O=c1c2c(-c3cccs3)csc2ncn1-c1ccc(Br)cc1 do in these assays?
proKLK7 act: -1; AI-2 QS modul: 22; Wee1 stabilizer: 9.1*; Runt-SMMHC FRET: -5; RanGTP-Imp inh: inconclusive

Results for CCN1/C(=C/C=C/c2sc3ccccc3[n+]2CC)Sc2ccccc21 ?
AI-2 QS modul: -29; RanGTP-Imp inh: 26*

How did COc1ccc(-c2cc(C(F)F)n3ncc(C(=O)NCC4CCCO4)c3n2)cc1 (configuration not stated) do in these assays?
proKLK7 act: -29; AI-2 QS modul: 26; Runt-CBFb FRET: 18; Wee1 stabilizer: 1; Runt-SMMHC FRET: 62*; RanGTP-Imp inh: 58*

How did CN1CC=C2C(C#N)=C(N)C(C#N)(C#N)C(CCc3ccccc3)C2C1 (configuration not stated) do in these assays?
AI-2 QS modul: 9; Runt-CBFb FRET: 103*; Wee1 stabilizer: -3; Runt-SMMHC FRET: 79*; RanGTP-Imp inh: -2

Results for C=CCOC(=O)C(C#N)c1nc2ccccc2nc1N1CCN(Cc2ccccc2)CC1 (configuration not stated) ?
proKLK7 act: 1; AI-2 QS modul: 12; Runt-CBFb FRET: 0; Wee1 stabilizer: -1; Runt-SMMHC FRET: 68*

Results for O=C1NCC2=C1C(c1ccc(Br)cc1)Nc1ccccc1N2 (configuration not stated) ?
proKLK7 act: -2; AI-2 QS modul: 28; Runt-CBFb FRET: 0; Wee1 stabilizer: 9.6*; Runt-SMMHC FRET: -14; RanGTP-Imp inh: 3

Results for N#CCc1cc2ccc3cccc4ccc(c1)c2c34 ?
proKLK7 act: -7; AI-2 QS modul: 28; Runt-CBFb FRET: 1; Wee1 stabilizer: 22*; Runt-SMMHC FRET: 0; RanGTP-Imp inh: 0

Results for Cc1coc2cc3oc(=O)c(CCC(=O)NCCN4CCOCC4)c(C)c3cc12 ?
proKLK7 act: 8; AI-2 QS modul: 22; RanGTP-Imp inh: 5

Results for CCN(CC(=O)Nc1c(F)cccc1F)C(=O)c1ccc(N2CCCC2=O)cc1 ?
proKLK7 act: 0; AI-2 QS modul: 26; RanGTP-Imp inh: -4
